Data as given in PubChem BioAssay AID588321 (Southern Research Specialized Biocontainment Screening …, 2011).
The source made the active and inactive calls.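 How the source made its calls: active means phage lysis blocked by at least 50% at any tested concentration; inactive means the rest.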

Experiments:
[1] = inhibition of K1F phage lysis of E. coli UTI89, confirmation, capsule biogenesis inhibitor project, set 5 (AID 588321); settings: E. coli UTI89 K1F phage lysis inhibition, OD600; for inhibition of phage lysis: at 100 µM (top of the series); for CC50: measured here: cytotoxicity
Procedure, shortened: (§1)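 Test system: Uropathogenic E. coli UTI89 (K1 capsule) and kpsM mutant cultures; reagent: K1F phage infection; times: 1.25 h pre-incubation, 3 h after phage, 37 °C; signal: absorbance at 600 nm (OD600); read-out basis: lysis from OD600 3 h after phage; benchmarks: kpsM mutant resisting phage lysis; repeats: quadruplicate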

[2] = system: E. coli UTI89 K1F phage lysis inhibition, OD600; test: as above
Procedure, shortened: as §1

Row | SMILES | inhibition of phage lysis [1] | CC50 [1] | IC50 [2]
1 | Cc1onc(-c2ccccc2)c1C(=O)Nc1cc(-c2ccccc2)sc1C(=O)O | 3.71% (inactive) | 52.6 µM | –
2 | O=C(Nc1cc(-c2ccccc2)sc1C(=O)O)c1ccc2c(c1)OCCO2 | – | 82.1 µM | 42.7 µM
3 | O=C(Nc1cc(-c2ccccc2)sc1C(=O)O)c1cc(Cl)c2c(c1)OCCO2 | 6% (inactive) | – | –
4 | O=C(Nc1cc(-c2ccccc2)sc1C(=O)O)c1ccc(Cl)s1 | 10.1% (inactive) | 71.5 µM | –
5 | O=C(Nc1cc(-c2ccccc2)sc1C(=O)O)c1cccc(F)c1 | 18.7% (inactive) | 76.9 µM | –
6 | COC(=O)c1sc(-c2ccccc2)cc1NC(=O)c1c(F)cccc1F | 29.8% (inactive) | 10.4 µM | –
7 | O=C(Nc1cc(-c2ccccc2)sc1C(=O)O)c1cccs1 | – | 89.3 µM | 82.7 µM
8 | O=C(Nc1cc(-c2ccccc2)sc1C(=O)O)c1cccc(Cl)c1 | – | 52.6 µM | 83.5 µM
9 | CCOc1ccc(-c2cc(NC(=O)c3cccc(Cl)c3)c(C(=O)O)s2)cc1 | – | 83.9 µM | 45.6 µM
10 | O=C(Nc1ccncc1)c1ccc2ncsc2c1 | – | – | 1.03 µM
11 | O=C(O)c1sc(-c2ccccc2)cc1NC(=O)C1CCCC1 | 15.2% (inactive) | – | –
12 | CCOc1ccc(-c2cc(NC(=O)c3ccc(OC)c(OC)c3)c(C(=O)O)s2)cc1 | – | 82.8 µM | 56 µM
13 | O=C(O)c1sc(-c2ccccc2)cc1NC(=O)C1CCCCC1 | 16.1% (inactive) | – | –
14 | O=C(Nc1cc(-c2ccccc2)sc1C(=O)O)c1cc2ccccc2o1 | 10.4% (inactive) | – | –
15 | O=C(Nc1cc(-c2ccccc2)sc1C(=O)O)c1ccc(Br)o1 | – | 104 µM | 58.4 µM
16 | CCOc1ccc(-c2cc(NC(=O)c3c(F)cccc3F)c(C(=O)OC)s2)cc1 | 14.9% (inactive) | > 300 µM | –
17 | Cc1c(C(=O)Nc2cc(-c3ccccc3)sc2C(=O)O)oc2ccccc12 | 5.2% (inactive) | 48.7 µM | –
18 | Cc1ccc(C(=O)Nc2cc(-c3ccccc3)sc2C(=O)O)s1 | – | 63.6 µM | –
